According to paper PMC3715850 (Nature Communications, 2013):
Like-named read-outs stand apart in the source and are kept apart here.

Experiments:
Type in all cases: binding
E710A = E710A (Escherichia coli, UniProt P00582, C907S/D424A/E710A/K550C/L744C); conditions: for occupancy of the closed conformation: 1 mM dNTP
Procedure, shortened: (§1)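 Doubly labelled Klenow fragment (<100 pM) with DNA, titrated with nucleotide in 40 mM HEPES-NaOH pH 7.3, 10 mM MgCl2, 1 mM DTT, 100 μg ml−1 BSA, 5% glycerol, 1 mM mercaptoethylamine. Read by confocal alternating-laser excitation (532/638 nm) at ~22 °C. Stoichiometry-filtered E* histograms fitted as double Gaussians (σ≤0.07). Low-FRET peak shift and high-FRET fraction globally fitted for K0, K1, K2; Kd1=1/K1, Kd2=1/(K1K2).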

wt KF [1] = target: T1, wt KF (Escherichia coli, UniProt P00582, C907S/D424A/K550C/L744C); conditions: for free energy of closed complex relative to partially closed state, ΔrG(IN/CN) / free energy of partially closed state relative to open binary complex, ΔrG(O/IN): template A; for free energy of partially closed state relative to open binary complex, ΔrG(O/IN): nucleotide concentrations in E. coli (dTTP 120 μM, dGTP 60 μM)
Procedure, shortened: as §1

Y766F = Y766F (Escherichia coli, UniProt P00582, C907S/D424A/K550C/L744C/Y766F); conditions: template A (DNA1); listed as A-dTTP
Procedure, shortened: as §1

Y766A = Y766A (Escherichia coli, UniProt P00582, C907S/D424A/K550C/L744C/Y766A); conditions: template G (DNA2); listed as G-dCTP
Procedure, shortened: as §1

wt KF [2] = target: T1, wt KF; experiment: Single-molecule FRET nucleotide titration in the absence of DNA; conditions: no DNA
Procedure, shortened: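 Polymerase without DNA: doubly labelled protein (<100 pM) titrated with nucleotide in HEPES-NaOH pH 7.3 buffer with 10 mM MgCl2, at ~22 °C by confocal alternating-laser excitation smFRET. O and C denote unliganded-protein states. Double-Gaussian fits of stoichiometry-filtered E* histograms; low-FRET peak shift and high-FRET fraction fitted globally for K0, K1, K2, with Kd1=1/K1.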

wt KF [3] = target: T1, wt KF; experiment: Interconversion rates of ternary complexes by PDA and FRET-width analysis; conditions: template A, listed as A-dGTP
[4] = ternary complex, saturating nucleotide, PDA

Nc1ncnc2c1ncn2[C@H]1C[C@H](O)[C@@H](COP(=O)(O)OP(=O)(O)OP(=O)(O)O)O1 [dATP]
occupancy of the closed conformation (E710A; template T (DNA3)): 58% | K2 (equilibrium IN to closed CN) (E710A; template T (DNA3), listed as T-dATP): ~ 2

Cc1cn([C@H]2C[C@H](O)[C@@H](COP(=O)(O)OP(=O)(O)OP(=O)(O)O)O2)c(=O)[nH]c1=O [dTTP]
free energy of closed complex relative to partially closed state, ΔrG(IN/CN) (wt KF [1]): -4 kJ/mol | molecules in closed conformation (occupancy) (wt KF [1]; template A (DNA1), 1 mM nucleotide): ~ 85% | K2 (equilibrium IN to closed CN) (wt KF [1]; template A (DNA1), listed as A-dTTP): 6.1 | free energy of partially closed state relative to open binary complex, ΔrG(O/IN) (wt KF [1]): -8 kJ/mol | K2 (equilibrium IN to closed CN) (Y766F): 9.6

Nc1nc2c(ncn2[C@@H]2O[C@H](COP(=O)(O)OP(=O)(O)OP(=O)(O)O)[C@@H](O)[C@H]2O)c(=O)[nH]1 [rGTP]
K2 (equilibrium IN to closed CN) (wt KF [1]; template A (DNA1), listed as A-rGTP): < 0.2

Nc1ccn([C@H]2C[C@H](O)[C@@H](COP(=O)(O)OP(=O)(O)OP(=O)(O)O)O2)c(=O)n1 [dCTP]
occupancy of the closed conformation (E710A; template G (DNA2)): 61% | K2 (equilibrium IN to closed CN) (E710A; template G (DNA2), listed as G-dCTP): ~ 2 | K2 (equilibrium IN to closed CN) (Y766A): 8.9

Nc1nc2c(ncn2[C@H]2C[C@H](O)[C@@H](COP(=O)(O)OP(=O)(O)OP(=O)(O)O)O2)c(=O)[nH]1 [dGTP]
free energy of closed complex relative to partially closed state, ΔrG(IN/CN) (wt KF [1]): +6 kJ mol^−1 | free energy of partially closed state relative to open binary complex, ΔrG(O/IN) (wt KF [1]): -0.7 kJ/mol | K2 (equilibrium IN to closed CN) (wt KF [2]): < 0.2 | rate of the O-to-IN transition (wt KF [3]; at 60 μM dGTP (E. coli concentration), K1·kIN→O·[N]): 390 s⁻¹ | kCN→IN (closed to partially closed) (wt KF [3]; [4]): 45 s⁻¹ | kIN→CN (partially closed to closed) (wt KF [3]; [4]): 3 s⁻¹
